Results as given in ChEMBL document CHEMBL1140857 (Bioorg Med Chem, 2009).

Tests used:
MCF7 = assay: Cytotoxicity against human MCF7 cells after 96 hrs at 20 uM by crystal violet staining relative to control; format: functional
In short: (§1)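 Cell lines from DSMZ (German collection). Cells exposed to 20 µM test substance at 37 °C for 96 h; medium removed and adherent (living) cells stained with crystal violet. Growth given as % of untreated control; averages of two independent experiments.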

Sus scrofa = species on record: Sus scrofa; assay: Displacement of [3H]MK-801 from NMDA receptor in pig brain cortex at 1 uM
5637 = assay: Cytotoxicity against human 5637 cells at 20 uM after 96 hrs by crystal violet staining relative to control; format: functional; in short: as §1
DAN-G = assay: Cytotoxicity against human DAN-G cells after 96 hrs at 20 uM by crystal violet staining relative to control; format: functional; in short: as §1
RT-4 = assay: Cytotoxicity against human RT4 cells at 20 uM after 96 hrs by crystal violet staining relative to control; format: functional; in short: as §1
[1] = Cytotoxicity against human LCLC-103H cells at 20 uM after 96 hrs by crystal violet staining relative to control; format: functional; in short: as §1
A-427 [2] = assay: Cytotoxicity against human A427 cells after 96 hrs by crystal violet staining relative to control; format: functional, cell-based; settings: A-427, 96 h
In short: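 Crystal violet microtiter assay, 96 h exposure at 37 °C. Five serial dilutions from DMF stock solutions; concentrations giving T/C between 10% and 90% used, and IC50 calculated by least-squares analysis of dose–response curves.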

[3] = Displacement of [3H][…] from opioid sigma2 receptor in rat liver homogenate in presence of (+)-pentazocine; format: tissue-based
In short: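 Rat liver membranes (about 100 µg protein, 50 mM Tris pH 8.0) incubated 180 min at room temperature with six concentrations of test compound, 3 nM [3H]-ditolylguanidine (Kd 17.9 nM) and 500 nM (+)-pentazocine. […] IC50 by nonlinear regression, Ki by Cheng–Prusoff; triplicates, mean ± SEM of three experiments.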

[4] = target: Sigma non-opioid intracellular receptor 1 (Cavia porcellus) (UniProt Q60492); assay: Displacement of [3H](+)-pentazocine from opioid sigma1 receptor in guinea pig brain homogenate at 1 uM; format: tissue-based
In short: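 Guinea pig brain membranes (about 75 µg protein, 50 mM Tris pH 7.4) with 2 nM [3H]-(+)-pentazocine, 180 min at 37 °C. Test compound at 1 µM; inhibition of radioligand binding reported. Non-specific binding with 10 µM unlabeled (+)-pentazocine; filtration and scintillation counting.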

A-427 [5] = assay: Cytotoxicity against human A427 cells at 20 uM after 96 hrs by crystal violet staining relative to control; format: functional; in short: as §1
[6] = target: Sigma non-opioid intracellular receptor 1 (Cavia porcellus, UniProt Q60492); assay: Displacement of [3H](+)-pentazocine from opioid sigma1 receptor in guinea pig brain homogenate; format: tissue-based
In short: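 Non-specific binding with 10 µM unlabeled (+)-pentazocine. Filtration, scintillation counting; IC50 by nonlinear regression, Ki by Cheng–Prusoff; triplicates, mean ± SEM of three independent experiments.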

[7] = Selectivity ratio of Ki for rat sigma2 receptor to Ki for guinea pig sigma1 receptor

Sigma non-opioid intracellular receptor 1, sequence (Q60492 whole entry): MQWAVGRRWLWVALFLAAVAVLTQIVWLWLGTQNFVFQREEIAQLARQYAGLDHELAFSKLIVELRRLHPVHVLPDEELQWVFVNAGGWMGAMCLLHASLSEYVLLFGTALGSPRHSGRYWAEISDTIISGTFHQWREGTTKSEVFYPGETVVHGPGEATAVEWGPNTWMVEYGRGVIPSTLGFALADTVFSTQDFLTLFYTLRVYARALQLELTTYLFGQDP
Sigma non-opioid intracellular receptor 1 (Cavia porcellus), sequence (Q60492 whole entry): as above

Activity (Sus scrofa)	Ki [3]	inhibition [4]	Ki [6]	Ratio [7]	SMILES	Activity (MCF7)	Activity 5637	Activity (DAN-G)	Activity (RT-4)	Activity [1]	IC50 (A-427 [2])	Activity (A-427 [5])
< 25%	13500 nM	37%	–	–	C=CCN1C[C@H]2[C@@H](OC)CC[C@@H]1CN2Cc1ccc(OC)cc1OC	79%	63%	84%	87%	98%	18900 nM	49%
< 25%	1210 nM	–	343 nM	4	C=CCN1C[C@H]2[C@@H](O)CC[C@@H]1CN2Cc1ccc(OC)cc1	99%	104%	100%	107%	111%	–	90%
< 25%	203 nM	–	11 nM	20	C=CCN1C[C@@H]2CCC[C@H]1CN2Cc1ccc(OC)cc1	65%	87%	92%	65%	91%	–	42%
